Bioassay records: PubChem, several laboratories
Hits are enriched below; roughly 3.6% of the tested compounds scored in any of these assays.
Yeast life ext: yeast lifespan extension | S. cerevisiae growth with nicotinamide, OD615; deaD strain in restrictive glucose medium | inhibition of the nicotinamide effect, % at 10 µM | 130,000 tested, 0.68% active;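 active = inhibition above a set limit, placed 3 SD over the median of all compounds, cut at about 26% in these data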
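assay system = DeaD-strain S. cerevisiae | buffer or medium = restrictive glucose medium | reagent = 1.5 mM nicotinamide | compound = 10 µM single point, 0.25% DMSO | incubation = 48 h compound exposure at 30 °C, humidified | signal = OD615 measurement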
Measles CPE: protection of cells from measles virus; AID 841; 140,000 tested, 1.5% active; protection (pct of control), % at 4 µM; Measles virus-infected cells, CPE protection, absorbance; in the data active = protection mostly above about 24%, no sharp cut-off; inactive = mostly below about 26%
BB579 growth dn: reduces growth of yeast BB579 in restrictive medium. S. cerevisiae BB579 growth, OD615, 48 h. inhibition, % at 10 µM. 140,000 tested, 0.51% active. AID 804;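 active = inhibition above a set limit, 3 SD over the mean compound inhibition, cut at about 44% in these data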
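test system = yeast BB579 (DeaD) | buffer or medium = restrictive CSMM-D medium | doses = single compound dose of 10 µM, 0.25% DMSO final | times = 4 h preincubation and 48 h exposure at 30 °C | technique = culture absorbance at 615 nm | benchmarks = amphotericin B 10 µg/mL, positive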
RAM network inh: blocks the yeast RAM network; 190,000 tested, 1.8% active; S. cerevisiae dse1pr::URA3 reporter, 5-FOA growth OD615, 2 d; analog-sensitive cbk1-as2 kinase mutant strain; inhibition, % at 50 µM;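 active = inhibition above a set limit, 3 SD over mean compound inhibition, cut at about 8.4% in these data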;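 also: inhibition rescues growth on 5-FOA so higher OD means more RAM inhibition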
Hits are given with their value.

Results for O=C(Nc1ccc(Cl)cc1)c1csc(Cc2ccccc2)n1 ?
RAM network inh: inactive

Results for Cc1ccc(OCCn2c(CCCO)nc3ccccc32)cc1 ?
Yeast life ext: inactive; Measles CPE: inactive; BB579 growth dn: inactive; RAM network inh: inactive

Results for N#Cc1nc(Cc2ccccc2)oc1N1CCN(c2cccc(Cl)c2)CC1 ?
Yeast life ext: inactive; Measles CPE: inactive; BB579 growth dn: inactive; RAM network inh: 11.3

How did Oc1cccc2ccc(/C=C/c3cccs3)nc12 do in these assays?
Yeast life ext: inactive; Measles CPE: inactive; BB579 growth dn: 59; RAM network inh: inactive

Results for CCC1=NN2C(=N)/C(=C\c3ccc(OCc4cc(=O)n5nc(CC)sc5n4)c(OC)c3)C(=O)N=C2S1 ?
RAM network inh: inactive

What do the screens show for `Cc1cccc(NC(=O)c2ccc([N+](=O)[O-])s2)c1C`?
Yeast life ext: inactive; Measles CPE: inactive; BB579 growth dn: inactive; RAM network inh: inactive

What do the screens show for `NC(=S)Nc1cccc2cccnc12`?
Yeast life ext: inactive; Measles CPE: inactive; BB579 growth dn: inactive; RAM network inh: inactive

Results for CCN(CC)c1ccc(/C=N/OC(C)C(=O)Nc2ccc(C)cc2)cc1 (configuration not stated) ?
Yeast life ext: inactive; Measles CPE: inactive; BB579 growth dn: inactive; RAM network inh: inactive

What do the screens show for `O=S1(=O)C=C(SCc2ccc(Cl)c(Cl)c2)Nc2ccccc21`?
Yeast life ext: inactive; Measles CPE: inactive; BB579 growth dn: inactive; RAM network inh: inactive

Results for Cc1sc2nc(C3CC3)nc(SCC(=O)N3CCCc4ccccc43)c2c1C ?
Yeast life ext: inactive; Measles CPE: inactive; BB579 growth dn: inactive; RAM network inh: 9.2

How did O=C(Nc1cccc(C(F)(F)F)c1)c1cc(-c2cccs2)on1 do in these assays?
Yeast life ext: inactive; Measles CPE: 66.7; BB579 growth dn: inactive; RAM network inh: inactive

How did COc1ccccc1CNC(=O)C(CC(C)C)NS(=O)(=O)c1ccc2c(c1)oc(=O)n2C (configuration not stated) do in these assays?
Yeast life ext: inactive; Measles CPE: inactive; BB579 growth dn: inactive; RAM network inh: inactive

Results for Cc1c(C(=O)O)sc2nc(SCC(=O)Nc3ccc(S(=O)(=O)NCCCC(=O)O)cc3)[nH]c(=O)c12 ?
RAM network inh: inactive

What do the screens show for `COc1ccc(NC(=O)c2csc(Cc3ccc(Cl)cc3)n2)cc1`?
RAM network inh: 11

What do the screens show for `CCCCOc1ccc(-c2nnn(CC(=O)Nc3ncc(CC(=O)OCC)s3)n2)cc1`?
Yeast life ext: inactive; Measles CPE: inactive; BB579 growth dn: inactive; RAM network inh: 9.3

Results for FC(F)(F)c1cccc(NCc2cn3cccnc3n2)c1 ?
Yeast life ext: inactive; Measles CPE: 55.3; BB579 growth dn: inactive; RAM network inh: inactive

Results for O=[N+]([O-])c1ccc(Sc2nnnn2-c2ccccc2)nc1 ?
RAM network inh: inactive

What do the screens show for `CCOC(=O)C1CCN(C(=O)C(C)c2ccc([N+](=O)[O-])cc2)CC1` (configuration not stated)?
RAM network inh: inactive

How did CC(C)C(=O)Nc1ccc(C(=O)N2CCCCCC2)cc1 do in these assays?
Yeast life ext: inactive; Measles CPE: 39; BB579 growth dn: inactive; RAM network inh: inactive

What do the screens show for `CC(=Nc1ccc2c(c1)nc(CO)n2C)C1=C(O)CC(C)(C)CC1=O`?
Yeast life ext: 46; Measles CPE: inactive; BB579 growth dn: inactive; RAM network inh: inactive

How did COc1ccc(CCNC(=O)CSc2nc(-c3ccco3)cc(C(F)(F)F)n2)cc1OC do in these assays?
Yeast life ext: inactive; Measles CPE: inactive; BB579 growth dn: inactive; RAM network inh: inactive

What do the screens show for `CCN(CC)S(=O)(=O)c1cccc(C(=O)Nc2ccccc2C(=O)N2CCOCC2)c1`?
Yeast life ext: inactive; Measles CPE: 46.6; BB579 growth dn: inactive; RAM network inh: inactive

How did OC(CNCCC1C=Nc2ccccc21)Cn1c2ccc(Cl)cc2c2cc(Cl)ccc21 (configuration not stated) do in these assays?
Yeast life ext: inactive; Measles CPE: inactive; BB579 growth dn: 99; RAM network inh: inactive

How did O=C(CSc1nnc(-c2ccc(F)cc2)c2ccccc12)Nc1c(F)cccc1F do in these assays?
Yeast life ext: inactive; Measles CPE: 37; BB579 growth dn: inactive; RAM network inh: inactive

How did COc1ccccc1N1CCN(C(=O)c2ccc3c(Cl)c4c(nc3c2)CCCC4)CC1 do in these assays?
Yeast life ext: 28; Measles CPE: inactive; BB579 growth dn: inactive; RAM network inh: inactive

How did C=CCn1c(O)c(C(CC)=Nc2ccccc2NC(=O)CC)c(=O)[nH]c1=O do in these assays?
Yeast life ext: inactive; Measles CPE: inactive; BB579 growth dn: inactive; RAM network inh: inactive

What do the screens show for `CC(Oc1ccc(Cl)cc1Cl)c1nc(-c2ccc(NC(=O)c3ccccn3)cc2)no1` (configuration not stated)?
Measles CPE: inactive; BB579 growth dn: inactive; RAM network inh: 11.0

How did Cc1cc(C)cc(NC(=O)Nc2ccc3c(c2)N(C)C(=O)CS3)c1 do in these assays?
Yeast life ext: inactive; Measles CPE: inactive; BB579 growth dn: inactive; RAM network inh: inactive

What do the screens show for `O=C(COC(=O)CNC(=O)c1ccc(Cl)cc1Cl)Nc1ccc(N2CCOCC2)cc1`?
RAM network inh: inactive

What do the screens show for `N#Cc1c(Nc2ccccc2)sc(C(=O)c2ccc(F)cc2)c1N`?
Yeast life ext: inactive; Measles CPE: inactive; BB579 growth dn: inactive; RAM network inh: 11

Results for CCc1cc2c3c(c1)C1(C(=O)N3C(C)(C)C=C2C)C(C#N)=C(N)Oc2[nH]c(=O)[nH]c(=O)c21 (configuration not stated) ?
RAM network inh: inactive

What do the screens show for `O=C(N/N=C/c1cc(Br)ccc1O)C(c1ccncc1)N1CCOCC1` (configuration not stated)?
Yeast life ext: 35; Measles CPE: inactive; BB579 growth dn: inactive; RAM network inh: inactive

Results for CCC(C)(C)NC(=O)CN(CCc1cccc(C)c1)C(=O)c1csnn1 ?
RAM network inh: inactive

What do the screens show for `COc1ccc(NC(=S)NC(=O)c2ccccc2Cl)cc1`?
RAM network inh: inactive

Results for Cc1onc(-c2ccccc2Cl)c1C(=O)Nc1sc2c(c1C(N)=O)CCC(C)C2 (configuration not stated) ?
Measles CPE: inactive; BB579 growth dn: inactive; RAM network inh: inactive

What do the screens show for `Cc1ccc(Oc2nc3ccccc3n3c(C)nnc23)c(C)c1`?
Yeast life ext: 74; Measles CPE: inactive; BB579 growth dn: inactive; RAM network inh: inactive

How did FC(F)(F)c1cc(-c2ccccc2)nc(NC2CCCC2)n1 do in these assays?
Yeast life ext: inactive; Measles CPE: inactive; BB579 growth dn: inactive; RAM network inh: inactive
